For 20 compounds, inhibition, MIC and IC50 results are on record in ChEMBL document CHEMBL2016480, “Structure-based ligand design of novel bacterial RNA polymerase inhibitors” (ACS Med Chem Lett, 2011).

The nature of assay [1]: Inhibition of chymotrypsin at 100 uM. Put shortly:
(§1)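 Counter-screens for promiscuous inhibition using malate dehydrogenase and chymotrypsin enzyme assays. Activity was reported as percentage inhibition at 100 μM compound.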

Assay [2] deals with Bacillus subtilis. Put plainly: Antibacterial activity against Bacillus subtilis 1S34. The class given is functional. Put shortly:
(§2)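 MICs by standard susceptibility testing per British Society for Antimicrobial Chemotherapy guidelines, run in triplicate. For the PMBN lines, tests were repeated with polymyxin B nonapeptide added as an outer-membrane permeabilizer.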

The test system of a further assay is Saccharomyces cerevisiae. Put plainly: Inhibition of yeast RNA polymerase 2 at 100 uM. Put shortly:
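Selectivity assay against yeast RNA polymerase II. Activity was reported as percentage inhibition at 100 μM compound.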

For assay [3], the system named is Escherichia coli. Briefly: Antibacterial activity against kanamycin-resistant,acrAB::Tn903 deficient Escherichia coli SM1411 expressing lacI3, lacZ118, proB, trp, nalA, rpsL in the presence of polymyxin B nonapeptide. It is filed as functional.
The nature of assay [4]: Inhibition of malate dehydrogenase at 100 uM. Put shortly: as §1
In assay [5] the test system is Bacillus subtilis. Briefly: Antibacterial activity against Bacillus subtilis 1S34 in the presence of polymyxin B nonapeptide. The class given is functional. Put shortly: as §2
For assay [6], the system named is Staphylococcus aureus. Briefly: Antibacterial activity against Staphylococcus aureus SH1000 expressing rsbU gene. It is filed as functional. Put shortly: as §2
Assay [7] deals with Escherichia coli. Put plainly: Antibacterial activity against Escherichia coli 1411 expressing lacI3, lacZ118, proB, trp, nalA, rpsL. It is filed as functional. Put shortly: as §2
The subject of assay [8] is Escherichia coli. Briefly: Antibacterial activity against kanamycin-resistant,acrAB::Tn903 deficient Escherichia coli SM1411 expressing lacI3, lacZ118, proB, trp, nalA, rpsL. It is filed as functional.
For assay [9], the system named is Staphylococcus aureus. Briefly: Antibacterial activity against Staphylococcus aureus SH1000 expressing rsbU gene in the presence of polymyxin B nonapeptide. It is filed as functional. Put shortly: as §2
For assay [10], the system named is Escherichia coli. Briefly: Antibacterial activity against Escherichia coli 1411 expressing lacI3, lacZ118, proB, trp, nalA, rpsL in the presence of polymyxin B nonapeptide. The class given is functional. Put shortly:
as §2

Assay [11] in a line: Inhibition of Escherichia coli DNA dependent RNA polymerase after 2 hrs by SYBR Green-based spectrophotometric analysis. Put shortly: (§3)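 In vitro transcription assay with E. coli RNA polymerase on a Kool NC-45 RNAP template. Activity was reported as IC50 or as percentage inhibition at 100 μM compound.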
Assay [12] concerns Escherichia coli. Briefly: Inhibition of Escherichia coli DNA dependent RNA polymerase at 100 uM after 2 hrs by SYBR Green-based spectrophotometric analysis. Put shortly: as §3

Bounds are passed on as bounds.

For `NC(=O)c1ccc(C(=O)Nc2ccc(-n3cncn3)nc2)cc1`, the inhibition – broadly, the relative decrease from the control value, in per cent – in [1] was 1.5%; in the assay on Saccharomyces cerevisiae, 5.2%; in assay [4], 0%. Moreover, the minimum inhibitory concentration (MIC) against Bacillus subtilis [2], in the assay with Escherichia coli [3], in the assay on Bacillus subtilis [5], against Staphylococcus aureus [6], against Escherichia coli [7] and with Escherichia coli [8] was > 256 µg/mL throughout. Also, the minimal inhibitory concentration (MIC) in the assay on Staphylococcus aureus [9] and in the assay with Escherichia coli [10] was > 256 µg/mL throughout. In assay [11], the IC50 (in general, the concentration that gives 50% inhibition) is 9.9 µM.

In the case of `N#Cc1ccc(C(=O)Nc2ccc(-n3ccnc3)nc2)cc1`, the inhibition amounted to 1.8% in [1], 17.6% in the assay with Saccharomyces cerevisiae and 0.6% in assay [4]. Besides, the minimal inhibitory concentration (MIC) with Bacillus subtilis [2], with Escherichia coli [3], in the assay with Bacillus subtilis [5], in the assay with Staphylococcus aureus [6], against Escherichia coli [7] and against Escherichia coli [8] was > 256 µg/mL each time. Moreover, the MIC with Staphylococcus aureus [9] and in the assay on Escherichia coli [10] was > 256 µg/mL in each case. Further, in [11], half-maximal inhibition (IC50) was put at 7.2 µM.

Regarding `NS(=O)(=O)c1ccc(C(=O)Nc2cnc3ccccc3c2)cc1`, the MIC against Bacillus subtilis [2], with Escherichia coli [3], with Bacillus subtilis [5], with Staphylococcus aureus [6], in the assay on Escherichia coli [7] and with Escherichia coli [8] was > 256 µg/mL in each case. The MIC in the assay with Staphylococcus aureus [9] and with Escherichia coli [10] was > 256 µg/mL in each case. Besides, in the assay with Escherichia coli [12], the inhibition is 0%.

Consider `NS(=O)(=O)c1ccc(C(=O)Nc2ccc(-c3ccco3)nc2)cc1`, for which the minimal inhibitory concentration (MIC) against Bacillus subtilis [2], with Escherichia coli [3], in the assay with Bacillus subtilis [5], in the assay on Staphylococcus aureus [6], against Escherichia coli [7] and with Escherichia coli [8] was > 256 µg/mL each time. Also, the minimal inhibitory concentration (MIC) in the assay on Staphylococcus aureus [9] and in the assay with Escherichia coli [10] was > 256 µg/mL each time. This compound showed an inhibition in the assay on Escherichia coli [12] of 12.9%.

Regarding `O=C(O)c1ccc(C(=O)Nc2ccc(-n3ccnc3)nc2)cc1`, the minimal inhibitory concentration (MIC) against Bacillus subtilis [2], with Escherichia coli [3], in the assay on Bacillus subtilis [5], with Staphylococcus aureus [6], against Escherichia coli [7] and with Escherichia coli [8] was > 256 µg/mL each time. Moreover, the minimal inhibitory concentration (MIC) with Staphylococcus aureus [9] and with Escherichia coli [10] was > 256 µg/mL throughout. Further, the inhibition in the assay on Escherichia coli [12] stood at 0%.

`N#Cc1ccc(C(=O)Nc2ccc(-n3cncn3)nc2)cc1`: the inhibition was found to be 0% in assay [1], 12% in the assay on Saccharomyces cerevisiae and 0% in assay [4]. Moreover, the minimum inhibitory concentration (MIC) in the assay with Bacillus subtilis [2], in the assay with Escherichia coli [3], in the assay with Bacillus subtilis [5], against Staphylococcus aureus [6], against Escherichia coli [7] and in the assay on Escherichia coli [8] was > 256 µg/mL in each case. The minimum inhibitory concentration (MIC) with Staphylococcus aureus [9] and in the assay on Escherichia coli [10] was > 256 µg/mL in each case. Moreover, the IC50 in [11] is 9.9 µM.

For `COC(=O)c1ccc(C(=O)Nc2ccc(-n3ccnc3)nc2)cc1`, the MIC in the assay with Bacillus subtilis [2], in the assay with Escherichia coli [3], with Bacillus subtilis [5], against Staphylococcus aureus [6], in the assay with Escherichia coli [7] and in the assay on Escherichia coli [8] was > 256 µg/mL in each case. Also, the MIC with Staphylococcus aureus [9] and with Escherichia coli [10] was > 256 µg/mL each time. Also, the inhibition in the assay on Escherichia coli [12] is 0%.

As to `NS(=O)(=O)c1ccc(NC(=O)c2ccc(-n3cncn3)nc2)cc1`, the MIC in the assay with Bacillus subtilis [2], in the assay with Escherichia coli [3], in the assay on Bacillus subtilis [5], against Staphylococcus aureus [6], in the assay with Escherichia coli [7] and with Escherichia coli [8] was > 256 µg/mL throughout. Besides, the minimal inhibitory concentration (MIC) with Staphylococcus aureus [9] and in the assay with Escherichia coli [10] was > 256 µg/mL in each case. The inhibition in the assay with Escherichia coli [12] came to 0%.

With `NS(=O)(=O)c1ccc(C(=O)Nc2ccc(N3CCOCC3)nc2)cc1`, the MIC against Bacillus subtilis [2], in the assay with Escherichia coli [3], in the assay on Bacillus subtilis [5], against Staphylococcus aureus [6], in the assay with Escherichia coli [7] and with Escherichia coli [8] was > 256 µg/mL each time. Moreover, the minimum inhibitory concentration (MIC) with Staphylococcus aureus [9] and in the assay with Escherichia coli [10] was > 256 µg/mL throughout. Also, the inhibition with Escherichia coli [12] amounted to 0%.

Turning to `NS(=O)(=O)c1ccc(C(=O)Nc2cccnc2)cc1`, the minimal inhibitory concentration (MIC) against Bacillus subtilis [2], in the assay with Escherichia coli [3], in the assay on Bacillus subtilis [5], in the assay with Staphylococcus aureus [6], against Escherichia coli [7] and in the assay on Escherichia coli [8] was > 256 µg/mL throughout. Also, the minimal inhibitory concentration (MIC) in the assay on Staphylococcus aureus [9] and in the assay with Escherichia coli [10] was > 256 µg/mL each time. The compound further registered an inhibition in the assay with Escherichia coli [12] of 0%.

For `NS(=O)(=O)c1ccc(C(=O)Nc2ccc(-c3ccccc3)nc2)cc1`, the MIC in the assay on Bacillus subtilis [2], with Escherichia coli [3], in the assay on Bacillus subtilis [5], in the assay with Staphylococcus aureus [6], in the assay on Escherichia coli [7] and against Escherichia coli [8] was > 256 µg/mL in each case. Further, the MIC with Staphylococcus aureus [9] and with Escherichia coli [10] was > 256 µg/mL throughout. In addition, the inhibition in the assay with Escherichia coli [12] stood at 32.9%.

Take `O=C(Nc1ccc(-n2cncn2)nc1)c1ccc(C(F)(F)F)cc1`: the minimal inhibitory concentration (MIC) with Bacillus subtilis [2], in the assay with Escherichia coli [3], in the assay on Bacillus subtilis [5], in the assay on Staphylococcus aureus [6], against Escherichia coli [7] and in the assay on Escherichia coli [8] was > 256 µg/mL throughout. For the same compound, the MIC with Staphylococcus aureus [9] and with Escherichia coli [10] was > 256 µg/mL each time. This compound also showed an inhibition with Escherichia coli [12] of 5.9%.

For the compound `CS(=O)(=O)c1ccc(C(=O)Nc2ccc(-n3cncn3)nc2)cc1`, the MIC with Bacillus subtilis [2], with Escherichia coli [3], with Bacillus subtilis [5], against Staphylococcus aureus [6], against Escherichia coli [7] and with Escherichia coli [8] was > 256 µg/mL each time. Besides, the minimal inhibitory concentration (MIC) in the assay on Staphylococcus aureus [9] and in the assay with Escherichia coli [10] was > 256 µg/mL throughout. The inhibition with Escherichia coli [12] stood at 0%.

With `N#Cc1ccc(C(=O)Nc2cnc3ccccc3c2)cc1`, the minimum inhibitory concentration (MIC) against Bacillus subtilis [2], in the assay on Escherichia coli [3], in the assay on Bacillus subtilis [5], in the assay with Staphylococcus aureus [6], against Escherichia coli [7] and in the assay on Escherichia coli [8] was > 256 µg/mL in each case. Further, the MIC in the assay with Staphylococcus aureus [9] and in the assay on Escherichia coli [10] was > 256 µg/mL throughout. Also, the inhibition with Escherichia coli [12] came out at 0%.

Take `NS(=O)(=O)c1ccc(C(=O)Nc2ccc(N3CCCC3)nc2)cc1`: the minimal inhibitory concentration (MIC) in the assay with Bacillus subtilis [2], in the assay on Escherichia coli [3], with Bacillus subtilis [5], against Staphylococcus aureus [6], against Escherichia coli [7] and against Escherichia coli [8] was > 256 µg/mL throughout. For the same compound, the minimal inhibitory concentration (MIC) with Staphylococcus aureus [9] and with Escherichia coli [10] was > 256 µg/mL throughout. Also, the inhibition in the assay with Escherichia coli [12] came to 17.9%.

With `NS(=O)(=O)c1ccc(C(=O)Nc2ccc(-n3ccnc3)nc2)cc1`, the inhibition in [1] amounted to 0%; in the assay with Saccharomyces cerevisiae it was 14.7%; in assay [4], 0.5%. Besides, the MIC with Bacillus subtilis [2], in the assay with Escherichia coli [3], in the assay with Bacillus subtilis [5], in the assay with Staphylococcus aureus [6], in the assay on Escherichia coli [7] and with Escherichia coli [8] was > 256 µg/mL in each case. Moreover, the MIC in the assay with Staphylococcus aureus [9] and in the assay on Escherichia coli [10] was > 256 µg/mL in each case. The same compound displayed a concentration for half-maximal inhibition (IC50) in assay [11] of 18.9 µM.

With `NC(=O)c1ccc(C(=O)Nc2ccc(-n3ccnc3)nc2)cc1`, the inhibition was determined as 0.1% in [1], 10.5% in the assay with Saccharomyces cerevisiae and 0% in assay [4]. In addition, the minimal inhibitory concentration (MIC) against Bacillus subtilis [2], with Escherichia coli [3], in the assay on Bacillus subtilis [5], in the assay with Staphylococcus aureus [6], against Escherichia coli [7] and in the assay with Escherichia coli [8] was > 256 µg/mL in each case. Further, the MIC in the assay on Staphylococcus aureus [9] and in the assay on Escherichia coli [10] was > 256 µg/mL throughout. Further, the IC50 in assay [11] was 11.9 µM.

In the case of `NS(=O)(=O)c1ccc(C(=O)Nc2ccc(OCc3ccccn3)nc2)cc1`, the minimal inhibitory concentration (MIC) with Bacillus subtilis [2], in the assay with Escherichia coli [3], in the assay with Bacillus subtilis [5], against Staphylococcus aureus [6], in the assay with Escherichia coli [7] and in the assay with Escherichia coli [8] was > 256 µg/mL in each case. The MIC with Staphylococcus aureus [9] and with Escherichia coli [10] was > 256 µg/mL each time. The same compound showed an IC50 in assay [11] of 151 µM.

As to `N#Cc1ccc(C(=O)Nc2ccc(-c3ccccc3)nc2)cc1`, the MIC in the assay on Bacillus subtilis [2], in the assay with Escherichia coli [3], in the assay on Bacillus subtilis [5], against Staphylococcus aureus [6], against Escherichia coli [7] and against Escherichia coli [8] was > 256 µg/mL throughout. For the same compound, the MIC in the assay with Staphylococcus aureus [9] and with Escherichia coli [10] was > 256 µg/mL each time. In the assay on Escherichia coli [12], this compound registered an inhibition of 10.9%.

Take `O=C(Nc1ccc(-n2cncn2)nc1)c1ccccc1`: the MIC in the assay with Bacillus subtilis [2], in the assay with Escherichia coli [3], with Bacillus subtilis [5], in the assay on Staphylococcus aureus [6], in the assay on Escherichia coli [7] and against Escherichia coli [8] was > 256 µg/mL each time. Moreover, the MIC in the assay on Staphylococcus aureus [9] and with Escherichia coli [10] was > 256 µg/mL in each case. The compound further showed an inhibition with Escherichia coli [12] of 0%.
